According to PMC4437465 (Molecular microbiology, 2014):
Like-named read-outs stand apart in the source and are kept apart here. Values belong to the molecule of their own block, whether it stands above or below them.

How the values were obtained:
[1] = target: T1, EUR_01830 (Agathobacter rectalis, UniProt A0ABF7PGY2); experiment: isothermal titration calorimetry; type: binding; details: 20 mM HEPES, 100 mM NaCl pH 7.0, 25 °C
T1 sequence (A0ABF7PGY2 24-422): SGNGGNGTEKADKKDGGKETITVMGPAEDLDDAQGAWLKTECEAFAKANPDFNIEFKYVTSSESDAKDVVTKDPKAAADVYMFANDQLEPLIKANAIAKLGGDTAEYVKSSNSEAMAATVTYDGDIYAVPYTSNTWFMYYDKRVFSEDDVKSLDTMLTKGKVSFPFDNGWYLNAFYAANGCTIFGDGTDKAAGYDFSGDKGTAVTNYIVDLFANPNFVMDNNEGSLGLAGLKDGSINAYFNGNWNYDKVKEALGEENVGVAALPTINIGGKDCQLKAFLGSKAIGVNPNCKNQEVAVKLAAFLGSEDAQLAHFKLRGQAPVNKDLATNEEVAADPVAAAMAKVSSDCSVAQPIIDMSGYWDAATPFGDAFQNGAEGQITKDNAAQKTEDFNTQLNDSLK

[2] = target: T2, EUR_01240 (Agathobacter rectalis, UniProt D6E1S8); experiment: isothermal titration calorimetry; type: binding; details: read-out: EUR_01240 / Kd; 20 mM HEPES, 100 mM NaCl pH 7.0, 25 °C
T2 sequence (D6E1S8 23-427): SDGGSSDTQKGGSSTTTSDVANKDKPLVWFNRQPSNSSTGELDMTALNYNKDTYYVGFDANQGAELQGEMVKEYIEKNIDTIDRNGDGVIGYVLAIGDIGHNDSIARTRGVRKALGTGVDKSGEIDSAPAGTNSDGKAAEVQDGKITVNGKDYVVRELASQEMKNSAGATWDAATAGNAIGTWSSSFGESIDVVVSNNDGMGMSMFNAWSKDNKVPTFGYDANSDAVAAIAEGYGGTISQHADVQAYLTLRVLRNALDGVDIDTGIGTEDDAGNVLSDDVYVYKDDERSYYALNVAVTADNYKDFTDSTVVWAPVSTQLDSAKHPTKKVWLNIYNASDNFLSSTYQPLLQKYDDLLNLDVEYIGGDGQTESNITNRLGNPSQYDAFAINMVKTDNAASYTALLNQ
Summary of the method: (§1)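 Runs used a low-volume NanoITC at 25 °C. Protein (30–150 μM) was dialysed against 20 mM HEPES, 100 mM NaCl pH 7.0 and loaded in the sample cell, with water in the reference cell. Oligosaccharides (0.5–5 mM) were prepared in dialysis buffer and delivered as a small first injection plus 27 further injections. Stirring was at 350 rpm. Heat of reaction was recorded and fitted for Kd.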

[3] = target: T1, EUR_01830; experiment: isothermal titration calorimetry; type: binding; details: read-out: EUR_01830 / Kd; 20 mM HEPES, 100 mM NaCl pH 7.0, 25 °C
[4] = target: EUR_31480; experiment: isothermal titration calorimetry; type: binding, Agathobacter rectalis; details: read-out: EUR_31480 / Kd; 20 mM HEPES, 100 mM NaCl pH 7.0, 25 °C
Summary of the method: as §1

[5] = target: T1, EUR_01830; experiment: isothermal titration calorimetry; type: binding; details: 20 mM HEPES, 100 mM NaCl pH 7.0, 25 °C; isotherm not fitted
[6] = target: T3, EUR_21100 (Agathobacter rectalis, UniProt A0ABF7PGZ5); experiment: thin layer chromatography of products; type: biochemical; details: 25 mM HEPES pH 6.5, 150 mM NaCl, 37 °C
T3 sequence (A0ABF7PGZ5 45-1329): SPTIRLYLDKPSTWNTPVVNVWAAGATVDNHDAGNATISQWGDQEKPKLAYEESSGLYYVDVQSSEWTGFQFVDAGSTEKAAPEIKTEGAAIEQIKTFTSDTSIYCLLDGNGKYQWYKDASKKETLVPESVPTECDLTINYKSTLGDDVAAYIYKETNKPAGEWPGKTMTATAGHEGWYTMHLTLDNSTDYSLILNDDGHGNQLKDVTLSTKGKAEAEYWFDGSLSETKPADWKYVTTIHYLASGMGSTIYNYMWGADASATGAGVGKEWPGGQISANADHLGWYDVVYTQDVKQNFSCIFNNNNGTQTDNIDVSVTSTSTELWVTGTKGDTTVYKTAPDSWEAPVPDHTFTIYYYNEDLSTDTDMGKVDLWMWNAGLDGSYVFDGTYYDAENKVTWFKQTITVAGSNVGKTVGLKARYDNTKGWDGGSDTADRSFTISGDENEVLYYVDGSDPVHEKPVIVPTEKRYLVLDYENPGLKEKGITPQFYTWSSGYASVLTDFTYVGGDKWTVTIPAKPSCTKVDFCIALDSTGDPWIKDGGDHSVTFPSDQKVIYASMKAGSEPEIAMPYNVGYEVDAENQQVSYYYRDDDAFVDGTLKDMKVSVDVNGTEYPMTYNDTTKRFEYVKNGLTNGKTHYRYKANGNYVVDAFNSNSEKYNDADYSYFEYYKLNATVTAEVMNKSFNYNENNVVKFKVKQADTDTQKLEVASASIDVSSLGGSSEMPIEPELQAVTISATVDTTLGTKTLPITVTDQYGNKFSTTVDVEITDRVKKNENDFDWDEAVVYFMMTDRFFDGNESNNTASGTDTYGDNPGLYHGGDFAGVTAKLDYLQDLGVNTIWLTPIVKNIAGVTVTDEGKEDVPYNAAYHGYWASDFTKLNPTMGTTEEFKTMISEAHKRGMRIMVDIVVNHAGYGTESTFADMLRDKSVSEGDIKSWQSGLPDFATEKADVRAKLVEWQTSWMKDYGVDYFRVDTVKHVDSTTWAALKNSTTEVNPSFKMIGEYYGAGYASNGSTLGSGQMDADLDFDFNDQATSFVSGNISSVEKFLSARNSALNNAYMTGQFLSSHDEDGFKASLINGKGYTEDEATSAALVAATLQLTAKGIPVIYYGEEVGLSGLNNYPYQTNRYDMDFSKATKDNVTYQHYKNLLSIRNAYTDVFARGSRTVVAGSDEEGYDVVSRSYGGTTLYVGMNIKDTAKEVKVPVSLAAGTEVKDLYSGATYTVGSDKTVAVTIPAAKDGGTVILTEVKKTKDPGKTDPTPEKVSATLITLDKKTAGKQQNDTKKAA

[7] = target: T4, EUR_21010 (Agathobacter rectalis, UniProt C4ZGN9); experiment: isothermal titration calorimetry; type: binding; details: 20 mM HEPES, 100 mM NaCl pH 7.0, 25 °C
T4 sequence (C4ZGN9 26-464): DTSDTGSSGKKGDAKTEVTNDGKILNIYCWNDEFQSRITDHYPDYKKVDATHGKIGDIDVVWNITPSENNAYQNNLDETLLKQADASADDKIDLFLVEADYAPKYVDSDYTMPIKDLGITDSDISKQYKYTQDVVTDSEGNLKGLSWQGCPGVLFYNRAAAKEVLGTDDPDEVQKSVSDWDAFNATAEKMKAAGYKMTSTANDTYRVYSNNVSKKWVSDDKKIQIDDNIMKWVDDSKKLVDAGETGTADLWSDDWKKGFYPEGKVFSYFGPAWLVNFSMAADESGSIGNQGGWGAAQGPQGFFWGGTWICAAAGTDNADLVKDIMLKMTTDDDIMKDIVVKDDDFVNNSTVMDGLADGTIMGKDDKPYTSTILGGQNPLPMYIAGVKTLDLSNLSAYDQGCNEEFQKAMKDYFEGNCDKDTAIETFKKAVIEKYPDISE

Structure (SMILES): OC[C@H]1O[C@H](O[C@H]2[C@H](O)[C@@H](O)[C@@H](O[C@H]3[C@H](O)[C@@H](O)[C@@H](O[C@H]4[C@H](O)[C@@H](O)[C@@H](O[C@H]5[C@H](O)[C@@H](O)[C@@H](O[C@H]6[C@H](O)[C@@H](O)C(O)O[C@@H]6CO)O[C@@H]5CO)O[C@@H]4CO)O[C@@H]3CO)O[C@@H]2CO)[C@H](O)[C@@H](O)[C@@H]1O (stereo partly shown) [Maltohexaose]
Kd ([1]; read-out: EUR_01830 / Kd): 160 ± 6 nM

Kd [2]: 415 ± 20.2 nM
Structure (SMILES): OC[C@H]1OC(O)[C@H](O)[C@@H](O)[C@H]1O (stereo partly shown) [Galactose]

Structure (SMILES): OC[C@H]1O[C@H](O[C@H]2[C@H](O)[C@@H](O)[C@@H](O[C@H]3[C@H](O)[C@@H](O)C(O)O[C@@H]3CO)O[C@@H]2CO)[C@H](O)[C@@H](O)[C@@H]1O (stereo partly shown) [Maltotriose]
Kd [3]: 550 ± 14 nM
Kd [4]: 355 ± 0.4 nM

Structure (SMILES): OC[C@H]1O[C@H](OC[C@H]2O[C@H](O[C@H]3[C@H](O)[C@@H](O)[C@@H](O[C@H]4[C@H](O)[C@@H](O)[C@@H](OC[C@H]5O[C@H](O[C@H]6[C@H](O)[C@@H](O)[C@@H](O[C@H]7[C@H](O)[C@@H](O)C(O)O[C@@H]7CO)O[C@@H]6CO)[C@H](O)[C@@H](O)[C@@H]5O)O[C@@H]4CO)O[C@@H]3CO)[C@H](O)[C@@H](O)[C@@H]2O)[C@H](O)[C@@H](O)[C@@H]1O (stereo partly shown) [GMM]
isothermal titration calorimetry [5]: We obtained an isotherm with GMM, but these data could not be fit well enough

Kd [4]: 563 ± 66.4 nM
Structure (SMILES): OC[C@H]1O[C@H](O[C@H]2[C@H](O)[C@@H](O)C(O)O[C@@H]2CO)[C@H](O)[C@@H](O)[C@@H]1O (stereo partly shown) [Maltose]

Structure (SMILES): OC[C@H]1O[C@H](O[C@H]2[C@H](O)[C@@H](O)[C@@H](O[C@H]3[C@H](O)[C@@H](O)[C@@H](O[C@H]4[C@H](O)[C@@H](O)[C@@H](O[C@H]5[C@H](O)[C@@H](O)C(O)O[C@@H]5CO)O[C@@H]4CO)O[C@@H]3CO)O[C@@H]2CO)[C@H](O)[C@@H](O)[C@@H]1O (stereo partly shown) [Maltopentaose]
Kd ([1]; read-out: EUR_01830 / Kd): 194 ± 34.8 nM

Kd [2]: 1900 ± 460 nM
Structure (SMILES): OC[C@H]1OC(O)[C@H](O)[C@@H](O)[C@@H]1O (stereo partly shown) [Glucose]

Structure (SMILES): OC[C@H]1O[C@H](O[C@H]2[C@H](O)[C@@H](O)[C@@H](O[C@H]3[C@H](O)[C@@H](O)[C@@H](O[C@H]4[C@H](O)[C@@H](O)C(O)O[C@@H]4CO)O[C@@H]3CO)O[C@@H]2CO)[C@H](O)[C@@H](O)[C@@H]1O (stereo partly shown) [Maltotetraose]
Kd [4]: 1670 ± 199 nM
Kd ([1]; read-out: EUR_01830 / Kd): 112 ± 19.8 nM

Structure (SMILES): OC[C@H]1O[C@@H]2O[C@H]3[C@H](O)[C@@H](O)[C@@H](O[C@H]4[C@H](O)[C@@H](O)[C@@H](O[C@H]5[C@H](O)[C@@H](O)[C@@H](O[C@H]6[C@H](O)[C@@H](O)[C@@H](O[C@H]7[C@H](O)[C@@H](O)[C@@H](O[C@H]1[C@H](O)[C@H]2O)O[C@@H]7CO)O[C@@H]6CO)O[C@@H]5CO)O[C@@H]4CO)O[C@@H]3CO [α-cyclodextrin]
Kd [1]: 39 900 ± 2 430 nM

Structure (SMILES): OC[C@H]1O[C@H](OC[C@H]2O[C@H](O[C@H]3[C@H](O)[C@@H](O)[C@@H](O[C@H]4[C@H](O)[C@@H](O)C(O)O[C@@H]4CO)O[C@@H]3CO)[C@H](O)[C@@H](O)[C@@H]2O)[C@H](O)[C@@H](O)[C@@H]1O (stereo partly shown) [GM]
Kd ([1]; read-out: EUR_01830 / Kd): 9080 ± 618 nM

Structure (SMILES): OC[C@H]1O[C@H](O[C@H]2[C@H](O)[C@@H](O)[C@@H](O[C@H]3[C@H](O)[C@@H](O)[C@@H](O[C@H]4[C@H](O)[C@@H](O)[C@@H](O[C@H]5[C@H](O)[C@@H](O)[C@@H](O[C@H]6[C@H](O)[C@@H](O)[C@@H](O[C@H]7[C@H](O)[C@@H](O)C(O)O[C@@H]7CO)O[C@@H]6CO)O[C@@H]5CO)O[C@@H]4CO)O[C@@H]3CO)O[C@@H]2CO)[C@H](O)[C@@H](O)[C@@H]1O (stereo partly shown) [Maltoheptaose]
thin layer chromatography of products [6]: can hydrolyze longer maltooligosaccharides such as maltohexaose and maltoheptaose
Kd ([1]; read-out: EUR_01830 / Kd): 288 ± 5.9 nM

Kd [7]: 3010 nM
Structure (SMILES): OC[C@H]1O[C@@H](O[C@H]2[C@H](O)[C@@H](O)[C@H](O[C@H]3[C@H](O)[C@@H](O)[C@H](O[C@H]4[C@H](O)[C@@H](O)C(O)O[C@@H]4CO)O[C@@H]3CO)O[C@@H]2CO)[C@H](O)[C@@H](O)[C@@H]1O (stereo partly shown) [cellotetraose]

Kd [7]: 542 nM
Structure (SMILES): OC[C@H]1O[C@@H](O[C@H]2[C@H](O)[C@@H](O)C(O)O[C@@H]2CO)[C@H](O)[C@@H](O)[C@@H]1O (stereo partly shown) [cellobiose]
